ChEMBL document CHEMBL1146502, “Dimeric flavonol glycoside and galloylated C-glucosylchromones from Kunzea ambigua” (J Nat Prod, 2004)

Experiments:
Type in all cases: cell-based
[1] = test system: Raji; assay: Inhibition of TPA-induced EBV-early antigen activation in human Raji cells assessed as EA activation at 10 molar ratio after 48 hrs relative to TPA; conditions: human gammaherpesvirus 4
How it was run: (§1)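 Raji cells (EBV genome-carrying, virus nonproducer) were grown in RPMI-1640 with 10% FBS. Cells at 1 × 10⁶/mL were held 48 h at 37 °C with 4 mM n-butyric acid, TPA 20 ng (32 pmol)/mL, and test compound in DMSO, dosed as a mol ratio to TPA. EA-positive cells in smears were scored by indirect immunofluorescence, with ≥500 cells counted, in triplicate. Results are given relative to the butyrate+TPA control (100%).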

[2] = test system: Raji; assay: Inhibition of TPA-induced EBV-early antigen activation in human Raji cells assessed as EA activation at 1000 molar ratio after 48 hrs relative to TPA; conditions: human gammaherpesvirus 4; how it was run: as §1
[3] = Cytotoxicity against human Raji cells assessed as cell viability at 500 molar ratio; conditions: read-out: Activity
[4] = Cytotoxicity against human Raji cells assessed as cell viability at 10 molar ratio; conditions: read-out: Activity
[5] = Cytotoxicity against human Raji cells assessed as cell viability at 1000 molar ratio; conditions: read-out: Activity
[6] = Cytotoxicity against human Raji cells assessed as cell viability at 100 molar ratio; conditions: read-out: Activity
[7] = test system: Raji; assay: Inhibition of TPA-induced EBV-early antigen activation in human Raji cells assessed as EA activation at 500 molar ratio after 48 hrs relative to TPA; conditions: human gammaherpesvirus 4; how it was run: as §1
[8] = test system: Raji; assay: Inhibition of TPA-induced EBV-early antigen activation in human Raji cells assessed as EA activation at 100 molar ratio after 48 hrs relative to TPA; conditions: human gammaherpesvirus 4; how it was run: as §1

SMILES | EBV-EA activation relative to control (%) [1] [%] | EBV-EA activation relative to control (%) [2] [%] | viability at 500 molar ratio [3] [%] | viability at 10 molar ratio [4] [%] | viability at 1000 molar ratio [5] [%] | viability at 100 molar ratio [6] [%] | EBV-EA activation relative to control (%) [7] [%] | EBV-EA activation relative to control (%) [8] [%]
Cc1c(O)c(Cc2c(O)cc3oc(-c4ccc(O)c(O)c4)c(O[C@@H]4O[C@@H](C)[C@H](O)[C@@H](O)[C@H]4O)c(=O)c3c2O)c2oc(-c3ccc(O)c(O)c3)c(O[C@@H]3O[C@@H](C)[C@H](O)[C@@H](O)[C@H]3O)c(=O)c2c1O [KUNZEAGIN A] | 90.5 | 4.3 | 80 | 80 | 70 | 80 | 32.5 | 66.1
CC(C)c1cc(=O)c2c(O)cc(O)c([C@@H]3O[C@H](CO)[C@@H](O)[C@H](O)[C@H]3OC(=O)c3cc(O)c(O)c(O)c3)c2o1 | 100 | 11.5 | 80 | 80 | 70 | 80 | 31.6 | 74.7
CC(C)c1cc(=O)c2c(O)cc(O)c([C@@H]3O[C@H](CO)[C@@H](O)[C@H](O)[C@H]3O)c2o1 | 100 | 9.1 | 80 | 80 | 70 | 80 | 29.6 | 72.5
O=C(O[C@@H]1Cc2c(O)cc(O)cc2O[C@@H]1c1cc(O)c(O)c(O)c1)c1cc(O)c(O)c(O)c1 [EPIGALOCATECHIN GALLATE] | 87.7 | 6.4 | 80 | 80 | 70 | 80 | 34.9 | 68.1
CC(C)c1cc(=O)c2c(O)c([C@@H]3O[C@H](CO)[C@@H](O)[C@H](O)[C@H]3O)c(O)cc2o1 | 91 | 4.6 | 80 | 80 | 70 | 80 | 23.7 | 65
CC(C)c1cc(=O)c2c(O)c([C@@H]3O[C@H](CO)[C@@H](O)[C@H](O)[C@H]3OC(=O)c3cc(O)c(O)c(O)c3)c(O)cc2o1 | 94.8 | 5.9 | 80 | 80 | 70 | 80 | 26.8 | 70.4
